Measurements reported in paper PMC11725097 (Acta Pharmaceutica Sinica. B, 2024).

Assays:
[1] = target: T1, recombinant human cathepsin A (CTSA) (Homo sapiens, UniProt P10619); test: CTSA-catalyzed H2S release, fluorescent probe DNS-N3; assay type: biochemical; conditions: donors 5 μmol/L, CTSA 250 ng/mL, pH 7.4, 37 °C
T1 sequence (P10619 29-326 limits assumed): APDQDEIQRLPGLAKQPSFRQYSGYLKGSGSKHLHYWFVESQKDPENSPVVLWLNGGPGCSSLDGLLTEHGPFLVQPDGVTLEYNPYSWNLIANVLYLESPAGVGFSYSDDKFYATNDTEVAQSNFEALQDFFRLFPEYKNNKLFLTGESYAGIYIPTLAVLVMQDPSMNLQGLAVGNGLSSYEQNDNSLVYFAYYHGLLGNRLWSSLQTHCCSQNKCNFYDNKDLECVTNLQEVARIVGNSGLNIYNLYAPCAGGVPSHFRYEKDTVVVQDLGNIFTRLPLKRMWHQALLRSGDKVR
T1 sequence (P10619 327-480 limits assumed): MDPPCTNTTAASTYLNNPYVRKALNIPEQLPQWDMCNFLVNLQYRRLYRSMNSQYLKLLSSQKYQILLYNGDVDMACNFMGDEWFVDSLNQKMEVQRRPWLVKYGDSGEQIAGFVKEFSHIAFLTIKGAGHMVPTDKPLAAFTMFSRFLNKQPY
How it was run: (§1)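 Donor at 5 µmol/L final and DNS-N3 probe at 10 µmol/L final were incubated at 37 °C in 10 mmol/L TBS, pH 7.4, with 1% acetonitrile and 1% […]. The enzyme was either CPY at 60 ng/mL or pre-activated recombinant human CTSA at 250 ng/mL. Aliquots were mixed 1:1 with ACN and fluorescence read at Ex/Em 325/450 nm, minus control background. k came from a single-exponential fit, with t1/2 = 0.693/k. Triplicates, mean ± SD.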

HepG2 cells [2] = test: Formation of compound 3 in lysosomes of HepG2 cells; assay type: cell-based; conditions: HepG2, JZ-6 25 μmol/L with BNPP 20 μmol/L or telaprevir 5 μmol/L, 6 h
How it was run: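 HepG2 cells were treated 6 h with donor (25 µmol/L) alone, with BNPP (20 µmol/L) or with telaprevir (5 µmol/L). For lysosome isolation, cells were Dounce-homogenised and spun at 1000 × g, then 20,000 × g, and the top band taken from an OptiPrep gradient at 100,000 × g, 1 h. Fractions were lysed in cold 70% methanol and analysed by LC–MS/MS, normalised to BCA protein. Triplicate.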

[3] = Detection of H2S and sulfur-containing species in mouse liver; assay type: in vivo, BALB/c mice; conditions: oral JZ-HND 1.0 mmol/kg
How it was run: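 BALB/c mice received an oral dose of 1.0 mmol/kg. Liver was collected before dosing (0 h) and at 0.5 and 4 h, then homogenised 10:1 in 20 mmol/L HPE-IAM in MeOH to trap H2S and sulfur species as S-alkylated derivatives, and stored below −40 °C. Derivatives were quantified by LC–MS/MS against synthesised standards and calibration curves. n = 3, mean ± SD.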

LX-2 cells = test: ROS induced by TGF-β1 in LX-2 cells; assay type: cell-based, human; conditions: LX-2, TGF-β1 10 ng/mL, compound 100 μmol/L, 24 h
How it was run: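 LX-2 cells were grown in high-glucose DMEM with 10% FBS at 37 °C and 5% CO2, then plated at 1×10^5/well overnight. Cells were co-treated 24 h with compound (100 µmol/L) and TGF-β1 (10 ng/mL). They were loaded with DCFH-DA (10 µmol/L) for 30 min and Hoechst 33342 for 10 min at 37 °C, then imaged by fluorescence microscopy in the GFP channel.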

[4] = H2S release within tissue homogenates; assay type: in vitro ADME, Sprague-Dawley rats; conditions: donors 250 μmol/L, rat intestine and liver homogenates, 40 min
Carboxypeptidase Y (CPY) [5] = target: T2, Carboxypeptidase Y (CPY) (Saccharomyces cerevisiae, UniProt P00729); test: H2S donor activation by CPY monitored by LC-MS/MS; assay type: in vitro ADME; conditions: JZ-HND 5 μmol/L, CPY 60 ng/mL
T2 sequence (P00729 112-532): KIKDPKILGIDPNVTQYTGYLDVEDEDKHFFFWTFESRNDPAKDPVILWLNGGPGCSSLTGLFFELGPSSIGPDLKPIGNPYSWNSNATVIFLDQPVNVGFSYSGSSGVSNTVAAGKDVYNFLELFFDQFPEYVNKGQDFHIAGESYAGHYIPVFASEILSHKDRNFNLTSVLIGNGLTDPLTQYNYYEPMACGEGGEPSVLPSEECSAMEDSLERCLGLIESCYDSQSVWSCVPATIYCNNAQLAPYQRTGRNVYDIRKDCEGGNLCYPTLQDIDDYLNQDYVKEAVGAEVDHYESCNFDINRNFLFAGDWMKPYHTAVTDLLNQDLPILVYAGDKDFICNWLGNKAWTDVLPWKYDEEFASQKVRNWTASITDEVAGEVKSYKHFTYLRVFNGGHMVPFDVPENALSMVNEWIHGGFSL
How it was run: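 Donor at 5 µmol/L final and DNS-N3 at 10 µmol/L final were incubated with CPY (60 ng/mL) in 10 mmol/L TBS, pH 7.4, with 1% menthol, at 37 °C. Parent loss and formation of products, including DNS-NH2, were quantified by LC–MS/MS against calibration curves. Rate constants came from a single-exponential fit, with t1/2 = 0.693/k. Triplicate runs, mean ± SD.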

Carboxypeptidase Y (CPY) [6] = target: T2, Carboxypeptidase Y (CPY); test: Enzyme; assay type: biochemical; conditions: CPY 60 ng/mL; for H2S release over 6 h: donors 5 μmol/L, DNS-N3 10 μmol/L, TBS pH 7.4, 37 °C
How it was run: as §1

[7] = Animal pharmacokinetics, mice livers; assay type: in vivo, BALB/c mice; conditions: oral JZ-HND 1.0 mmol/kg
How it was run: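 Male BALB/c mice, fasted 12 h without water, were gavaged at 1 mmol/kg in 0.5% CMC-Na (3 groups, n = 3 each). Plasma was separated by centrifugation and stored below −40 °C. Liver was taken at 0.5, 4 and 8 h post dose and homogenised 10:1 in PBS containing 70% MeOH. Parent and metabolites were quantified by LC–MS/MS.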

RAW264.7 macrophages = test: LPS-induced IL-1β and IL-6 release in RAW 264.7 macrophages; assay type: cell-based, mouse; conditions: RAW 264.7, LPS 1 μg/mL, 20, 100, 500 μmol/L, 24 h
How it was run: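 RAW 264.7 cells (2×10^5/well) were plated overnight. Cells were pretreated 1 h with compound or NaHS at 20, 100 or 500 µmol/L, then stimulated with LPS (1 µg/mL) for 24 h. IL-1β and IL-6 in the supernatants were measured by ELISA. Three independent experiments, mean ± SD.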

[8] = tested on: CCl4-induced liver injury; test: CCl4-induced liver injury model in mice; assay type: in vivo, BALB/c mice; conditions: 1 mmol/kg oral daily, 4 weeks
[9] = tested on: human hepatic stellate LX-2 cells; test: TGF-β1-induced fibrosis in LX-2 cells, ACTA2 and COL1A1 mRNA; assay type: cell-based; conditions: LX-2, TGF-β1, 72 h; JZ-HND 25-200 μmol/L, others 200 μmol/L
HepG2 cells [10] = test: MDA; assay type: cell-based; conditions: HepG2, FFA 1 mmol/L, 24 h; JZ-6 20, 100, 500 μmol/L; NaHS and JZ-9 500 μmol/L
How it was run: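 HepG2 cells (7×10^5/well, plated overnight) were co-incubated 24 h with FFA (1 mmol/L) alone or plus compound (20, 100 or 500 µmol/L) or NaHS (500 µmol/L). MDA in cell lysates was measured with a kit by fluorescence at Ex/Em 532/553 nm and normalised to cell counts. Three independent experiments, mean ± SD.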

HepG2 cells [11] = test: FFA-induced ROS accumulation in HepG2 cells; assay type: cell-based; conditions: HepG2, compound 100 μmol/L 8 h before FFA 1 mmol/L 24 h
HepG2 cells [12] = test: Ferroptosis rescue, RSL3-treated HepG2 cells; assay type: cell-based; conditions: HepG2, RSL3 4 μmol/L; JZ-6 20 μmol/L, Fer-1 1 μmol/L, 24 h
How it was run: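 HepG2 cells (5×10^3/well) were plated overnight. Cells were pretreated 2 h with RSL3 (4 µmol/L), then given medium, compound (20 µmol/L) or Fer-1 (1 µmol/L) for 24 h. CCK-8 was added for 2–4 h at 37 °C and absorbance read at 450 nm. Viability is expressed as % of medium-treated control. Three independent experiments, mean ± SD.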

CC(C)OC(=O)[C@H](C)NP(=S)(Oc1ccc(CCN2CCOCC2)cc1)c1ccccc1 (stereo partly shown) [JZ-18]
H2S release, rate constant k [1]: 0.2978 h⁻¹ | H2S yield ([1]; 10 h): approximately 37%

CCC[C@H](NC(=O)[C@@H]1[C@H]2CCC[C@H]2CN1C(=O)[C@@H](NC(=O)[C@@H](NC(=O)c1cnccn1)C1CCCCC1)C(C)(C)C)C(=O)C(=O)NC1CC1 [telaprevir]
effect of inhibitor on lysosomal 3 formed from JZ-6 (HepG2 cells [2]): significant decrease

Cc1ccc(=O)n(-c2ccc(OP(=S)(N[C@@H](C)C(=O)OC(C)C)c3ccccc3)cc2)c1 (stereo partly drawn) [JZ-HND, isopropyl ((4-(5-methyl-2-oxopyridin-1(2H)-yl)phenoxy) (phenyl)phosphorothioyl)-L-alaninate]
levels of HSSH and CysSH in liver [3]: no significant change | levels of GSH, GSSH and CysSSH in liver ([3]; 0.5 h): significant increases | H2S level in liver tissue ([3]; 0.5 h vs pre-dose (0 h)): significant increase compared to the pre-dose level | ROS levels induced by TGF-β1 (LX-2 cells): significantly inhibited | H2S release behaviour in homogenates [4]: biphasic and lasted longer | generation of 3, rate constant k (Carboxypeptidase Y (CPY) [5]): 0.3133 h⁻¹ | generation of HND, rate constant k (Carboxypeptidase Y (CPY) [5]): 1.090 h⁻¹ | degradation of donor, rate constant k (Carboxypeptidase Y (CPY) [5]; TBS pH 7.4, 37 °C): 1.085 h⁻¹ | generation of H2S, rate constant k (Carboxypeptidase Y (CPY) [6]; JZ-HND 5 μmol/L, pH 7.4, 37 °C): 0.3748 h⁻¹ | Cmax (liver) [7]: 15 µM | time of maximum intrahepatic concentration [7]: half an hour | detection in the liver after 8 h of administration ([7]; 8 h): not detected | IL-1β and IL-6 secretion (RAW264.7 macrophages): significant inhibition | collagen fiber accumulation (Masson's trichrome) [8]: significantly slowed collagen fiber accumulation | hepatic ballooning and inflammatory cell infiltration (H&E) [8]: significantly reduced | hepatic expression of oxidative stress genes (Gpx1, Sod1, Sod2, Cat) [8]: rebounded | hepatic tissue GPX activity [8]: significant increase | liver gene levels of fibrotic markers (Tgfb1, Col1a1, Col3a1, Acta2) [8]: reversals of the increased gene levels | liver mRNA levels of Nfkb1, Il1b and Tnfa [8]: strongly suppressed | serum ALT and AST levels [8]: consistently lower | serum SOD activity ([8]; vs control and HND groups): significantly lower | mRNA expression of ACTA2 and COL1A1 [9]: dose-dependently inhibited

C1COCCN1.COc1ccc(P(=S)(S)N2CCOCC2)cc1 (stereo not shown) [GYY4137, reference compound]
H2S release behaviour in homogenates [4]: almost undetectable | H2S release over 6 h (Carboxypeptidase Y (CPY) [6]): low amount of H2S

[Na+].[SH-] [NaHS]
MDA levels (lipid peroxidation) (HepG2 cells [10]): alleviated | IL-1β and IL-6 secretion (RAW264.7 macrophages): modest inhibitory effect | cellular ROS accumulation induced by FFA (HepG2 cells [11]): strikingly reduced the cellular fluorescence signal

O=[N+]([O-])c1ccc(OP(=O)(O)Oc2ccc([N+](=O)[O-])cc2)cc1 [BNPP, bis(p-nitrophenyl) phosphate]
effect of inhibitor on lysosomal 3 formed from JZ-6 (HepG2 cells [2]): increase in lysosomal 3

CCOC(=O)c1ccc(NC2CCCCC2)c(N)c1 [ferrostatin-1]
cell viability after RSL3 (ferroptosis rescue) (HepG2 cells [12]): attenuated RSL3-induced cytotoxicity

CNC(=O)[C@H](C)NP(=S)(Oc1ccccc1)c1ccccc1 (stereo partly shown) [JZ-12]
H2S release over 6 h (Carboxypeptidase Y (CPY) [6]): inadequate

Cc1ccc(=O)n(-c2ccc(OP(=O)(N[C@@H](C)C(=O)OC(C)C)c3ccccc3)cc2)c1 (stereo partly shown) [JZ-17]
mRNA expression of ACTA2 and COL1A1 [9]: did not inhibit the expression of pro-fibrotic genes as much as JZ-HND
